Test results: ChEMBL document CHEMBL2417369, “Synthesis and evaluation of heteroaryl substituted diazaspirocycles as scaffolds to probe the ATP-binding site of protein kinases” (Bioorg Med Chem, 2013)

How the values were obtained:
[1] = target: T1, Aurora kinase A (Homo sapiens) (UniProt O14965); assay: Inhibition of AURA (unknown origin) at 30 uM by microfluidic mobility shift assay relative to control
T1 sequence (whole entry): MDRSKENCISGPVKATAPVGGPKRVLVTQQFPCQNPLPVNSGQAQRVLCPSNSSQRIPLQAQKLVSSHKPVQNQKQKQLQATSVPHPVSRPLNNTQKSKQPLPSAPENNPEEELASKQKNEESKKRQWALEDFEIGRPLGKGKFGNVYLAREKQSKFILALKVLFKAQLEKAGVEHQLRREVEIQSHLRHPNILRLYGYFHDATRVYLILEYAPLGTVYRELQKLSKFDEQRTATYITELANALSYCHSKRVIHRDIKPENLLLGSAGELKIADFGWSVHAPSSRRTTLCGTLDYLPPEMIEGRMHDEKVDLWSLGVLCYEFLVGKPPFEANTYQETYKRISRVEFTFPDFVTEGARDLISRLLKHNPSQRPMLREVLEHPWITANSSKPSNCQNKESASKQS
Method in brief: (§1)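 Single-point screen in a 24-enzyme kinase panel using a microfluidic assay. Each compound was tested at […] with ATP at roughly the Km for each enzyme. The pan-AGC inhibitor H-89 served as an internal control on every plate.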

[2] = target: Protein kinase C (PKC) (Homo sapiens) (UniProt O94806+P41743+P17252+P05129+Q05655+P05771+Q05513+Q02156+P24723+Q15139+Q04759); assay: Inhibition of PKC (unknown origin) at 30 uM by microfluidic mobility shift assay relative to control; method in brief: as §1
[3] = target: Mitogen-activated protein kinase 1 (Homo sapiens, UniProt P28482); assay: Inhibition of ERK2 (unknown origin) at 30 uM by microfluidic mobility shift assay relative to control; method in brief: as §1
[4] = target: Mitogen-activated protein kinase 3 (Homo sapiens, UniProt P27361); assay: Inhibition of ERK1 (unknown origin) at 30 uM by microfluidic mobility shift assay relative to control; method in brief: as §1
[5] = target: Glycogen synthase kinase-3 beta (Homo sapiens, UniProt P49841); assay: Inhibition of GSK3beta (unknown origin) at 30 uM by microfluidic mobility shift assay relative to control; method in brief: as §1
[6] = target: Ribosomal protein S6 kinase alpha-5 (Homo sapiens, UniProt O75582); assay: Inhibition of MSK1 (unknown origin) at 30 uM by microfluidic mobility shift assay relative to control; method in brief: as §1
[7] = target: RAC-alpha serine/threonine-protein kinase (Homo sapiens, UniProt P31749); assay: Inhibition of AKT1 (unknown origin) at 30 uM by microfluidic mobility shift assay relative to control; method in brief: as §1
[8] = target: Proto-oncogene tyrosine-protein kinase Src (Homo sapiens, UniProt P12931); assay: Inhibition of SRC (unknown origin) at 30 uM by microfluidic mobility shift assay relative to control; method in brief: as §1
[9] = target: MAP kinase-activated protein kinase 2 (Homo sapiens) (UniProt P49137); assay: Inhibition of MK2 (unknown origin) at 30 uM by microfluidic mobility shift assay relative to control; method in brief: as §1
[10] = species on record: Homo sapiens; assay: Inhibition of PKA (unknown origin) at 30 uM by microfluidic mobility shift assay relative to control; method in brief: as §1

Chain of MAP kinase-activated protein kinase 2 (Homo sapiens) (P49137 whole entry, looked up): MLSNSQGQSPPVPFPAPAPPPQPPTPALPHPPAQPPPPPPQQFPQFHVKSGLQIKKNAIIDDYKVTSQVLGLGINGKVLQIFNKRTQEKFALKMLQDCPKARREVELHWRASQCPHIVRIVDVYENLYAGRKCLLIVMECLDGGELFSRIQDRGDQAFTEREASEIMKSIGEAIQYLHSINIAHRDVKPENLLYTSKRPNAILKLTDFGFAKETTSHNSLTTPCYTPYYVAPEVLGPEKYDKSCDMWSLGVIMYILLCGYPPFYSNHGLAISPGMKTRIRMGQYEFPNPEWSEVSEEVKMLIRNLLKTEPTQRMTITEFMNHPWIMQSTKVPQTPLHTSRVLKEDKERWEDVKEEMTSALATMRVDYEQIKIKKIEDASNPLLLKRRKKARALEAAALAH
Chain of Proto-oncogene tyrosine-protein kinase Src (P12931 2-536 limits assumed): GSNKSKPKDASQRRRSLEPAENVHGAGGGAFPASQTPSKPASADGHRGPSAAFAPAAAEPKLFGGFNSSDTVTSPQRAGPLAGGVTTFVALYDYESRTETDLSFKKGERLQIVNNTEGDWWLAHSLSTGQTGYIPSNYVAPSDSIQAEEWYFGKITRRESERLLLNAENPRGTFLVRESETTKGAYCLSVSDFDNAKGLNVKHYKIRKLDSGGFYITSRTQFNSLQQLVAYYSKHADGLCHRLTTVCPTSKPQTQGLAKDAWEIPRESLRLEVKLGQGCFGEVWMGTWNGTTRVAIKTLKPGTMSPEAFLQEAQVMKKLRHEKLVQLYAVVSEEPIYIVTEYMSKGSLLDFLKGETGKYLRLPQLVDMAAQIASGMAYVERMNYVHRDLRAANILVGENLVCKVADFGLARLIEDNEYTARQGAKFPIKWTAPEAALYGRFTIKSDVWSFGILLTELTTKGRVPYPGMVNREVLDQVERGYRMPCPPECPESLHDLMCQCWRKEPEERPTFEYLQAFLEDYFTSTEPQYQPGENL
Chain of Mitogen-activated protein kinase 3 (P27361 whole entry): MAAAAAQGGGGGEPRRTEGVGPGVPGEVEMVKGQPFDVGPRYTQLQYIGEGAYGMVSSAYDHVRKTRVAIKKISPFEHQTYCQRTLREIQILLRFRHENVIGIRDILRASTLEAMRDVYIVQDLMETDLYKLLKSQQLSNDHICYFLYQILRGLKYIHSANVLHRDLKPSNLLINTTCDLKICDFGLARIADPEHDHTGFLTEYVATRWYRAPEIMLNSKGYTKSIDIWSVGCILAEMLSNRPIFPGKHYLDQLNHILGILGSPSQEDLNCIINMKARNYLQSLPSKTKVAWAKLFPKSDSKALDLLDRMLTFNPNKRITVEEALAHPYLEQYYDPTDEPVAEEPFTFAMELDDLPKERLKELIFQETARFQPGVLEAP
Chain of Mitogen-activated protein kinase 1 (P28482 whole entry): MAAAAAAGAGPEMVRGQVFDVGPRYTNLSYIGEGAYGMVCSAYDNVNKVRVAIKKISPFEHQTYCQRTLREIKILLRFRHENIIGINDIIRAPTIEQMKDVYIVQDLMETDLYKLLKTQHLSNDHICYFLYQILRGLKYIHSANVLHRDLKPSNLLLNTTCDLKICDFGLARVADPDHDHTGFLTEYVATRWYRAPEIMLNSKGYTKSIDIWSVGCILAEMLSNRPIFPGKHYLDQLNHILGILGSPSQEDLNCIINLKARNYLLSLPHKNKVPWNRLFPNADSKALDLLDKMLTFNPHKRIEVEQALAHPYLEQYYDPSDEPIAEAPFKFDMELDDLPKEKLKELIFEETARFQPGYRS
Chain of Glycogen synthase kinase-3 beta (P49841 whole entry, looked up): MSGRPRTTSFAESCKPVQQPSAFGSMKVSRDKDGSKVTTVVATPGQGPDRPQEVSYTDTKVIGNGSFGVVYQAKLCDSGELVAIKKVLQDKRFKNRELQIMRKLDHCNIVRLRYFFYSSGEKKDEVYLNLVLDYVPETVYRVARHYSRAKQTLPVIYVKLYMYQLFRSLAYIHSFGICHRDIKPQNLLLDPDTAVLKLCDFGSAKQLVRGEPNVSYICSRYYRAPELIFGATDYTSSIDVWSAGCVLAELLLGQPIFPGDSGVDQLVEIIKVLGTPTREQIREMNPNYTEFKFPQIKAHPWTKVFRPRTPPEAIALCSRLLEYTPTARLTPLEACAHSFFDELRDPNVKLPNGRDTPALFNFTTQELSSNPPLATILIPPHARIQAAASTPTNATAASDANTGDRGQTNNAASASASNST
Chain of Ribosomal protein S6 kinase alpha-5 (O75582 whole entry, looked up): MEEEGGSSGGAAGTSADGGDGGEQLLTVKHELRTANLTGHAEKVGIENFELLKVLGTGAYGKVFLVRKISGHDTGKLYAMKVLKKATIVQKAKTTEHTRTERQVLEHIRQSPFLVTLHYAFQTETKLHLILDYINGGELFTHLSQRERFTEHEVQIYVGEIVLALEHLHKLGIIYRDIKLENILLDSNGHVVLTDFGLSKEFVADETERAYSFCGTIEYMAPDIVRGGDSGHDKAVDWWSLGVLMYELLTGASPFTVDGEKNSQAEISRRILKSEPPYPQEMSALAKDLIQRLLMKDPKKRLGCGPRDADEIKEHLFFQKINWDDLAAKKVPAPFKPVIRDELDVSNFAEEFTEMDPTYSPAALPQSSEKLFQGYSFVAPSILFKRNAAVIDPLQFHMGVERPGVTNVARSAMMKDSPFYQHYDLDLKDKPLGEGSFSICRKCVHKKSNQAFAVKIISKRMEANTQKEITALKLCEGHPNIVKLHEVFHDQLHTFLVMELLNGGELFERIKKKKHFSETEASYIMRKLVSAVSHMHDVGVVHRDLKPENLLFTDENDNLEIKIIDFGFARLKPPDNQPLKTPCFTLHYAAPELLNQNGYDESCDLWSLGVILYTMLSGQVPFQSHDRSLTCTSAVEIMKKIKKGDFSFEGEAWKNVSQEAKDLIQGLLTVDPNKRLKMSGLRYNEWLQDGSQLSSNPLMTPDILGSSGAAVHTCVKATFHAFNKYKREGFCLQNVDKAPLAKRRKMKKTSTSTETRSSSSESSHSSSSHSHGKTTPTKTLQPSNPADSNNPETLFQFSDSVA
Chain of RAC-alpha serine/threonine-protein kinase (P31749 whole entry): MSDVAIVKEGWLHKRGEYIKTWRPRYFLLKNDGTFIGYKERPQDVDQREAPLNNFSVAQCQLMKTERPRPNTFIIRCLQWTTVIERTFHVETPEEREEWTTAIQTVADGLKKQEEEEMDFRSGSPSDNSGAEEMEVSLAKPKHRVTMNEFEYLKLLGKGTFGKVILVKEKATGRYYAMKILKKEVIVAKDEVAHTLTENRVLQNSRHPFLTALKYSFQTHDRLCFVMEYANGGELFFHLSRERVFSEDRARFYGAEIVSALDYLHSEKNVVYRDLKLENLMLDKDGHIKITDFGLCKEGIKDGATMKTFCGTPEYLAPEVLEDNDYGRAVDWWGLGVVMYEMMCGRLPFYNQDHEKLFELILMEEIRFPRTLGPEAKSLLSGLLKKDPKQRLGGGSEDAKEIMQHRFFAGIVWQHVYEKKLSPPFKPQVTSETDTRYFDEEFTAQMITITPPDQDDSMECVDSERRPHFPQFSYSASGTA

Structure (SMILES) | inhibition [1] [%] | inhibition [2] [%] | inhibition [3] [%] | inhibition [4] [%] | inhibition [5] [%] | inhibition [6] [%] | inhibition [7] [%] | inhibition [8] [%] | inhibition [9] [%] | inhibition [10] [%]
O=S(=O)(c1cccc2cnccc12)N1CCC2(CC1)CC(O)CCN2 (racemic) | 39 | 0 | 9 | 20 | 51 | 86 | 36 | 18 | 1 | 92
c1nc(N2CCCC23CCNCC3)c2nc[nH]c2n1 | 18 | 0 | 10 | 13 | 43 | 13 | 12 | 6 | 17 | 39
O=S(=O)(c1cccc2cnccc12)N1CCCC12CCNCC2 | 27 | 5 | 0 | 7 | 9 | 47 | 27 | 5 | 10 | 77
O=C(C1CCC2(CCN(c3ncnc4[nH]cnc34)CC2)NC1)N1CCOCC1 (racemic) | 72 | 18 | 20 | 18 | 9 | 62 | 66 | 15 | 11 | 85
c1nc(N2CCC3(CCCCO3)CC2)c2nc[nH]c2n1 | 92 | 0 | 28 | 31 | 56 | 49 | 26 | 49 | 20 | 77
O=S(=O)(c1cccc2cnccc12)N1CCC2(CCCN2)CC1 | 43 | 22 | 7 | 6 | 20 | 85 | 28 | 10 | 27 | 92
c1nc(N2CCC3(CCNC3)CC2)c2nc[nH]c2n1 | 59 | 26 | 38 | 39 | 39 | 94 | 94 | 61 | 66 | 99
c1nc(N2CCC3(CCCCN3)CC2)c2nc[nH]c2n1 | 81 | 0 | 50 | 46 | 28 | 88 | 87 | 25 | 24 | 98
c1nc(N2CCC3(CCCN3)CC2)c2nc[nH]c2n1 | 55 | 0 | 50 | 53 | 19 | 95 | 91 | 24 | 48 | 98
c1nc(N2CCC3(CCCNC3)CC2)c2nc[nH]c2n1 | 67 | 41 | 50 | 55 | 49 | 98 | 98 | 70 | 74 | 100
O=S(=O)(c1cccc2cnccc12)N1CCC2(CCC(O)CN2)CC1 (racemic) | 87 | 0 | 8 | 17 | 80 | 89 | 21 | 29 | 19 | 90
c1nc(N2CCC3(CCCCC3)CC2)c2nc[nH]c2n1 | 71 | 2 | 18 | 12 | 40 | 35 | 16 | 32 | 10 | 55
CNC(=O)C1CCC2(CCN(c3ncnc4[nH]cnc34)CC2)NC1 (racemic) | 74 | 0 | 30 | 30 | 17 | 80 | 83 | 24 | 10 | 95
c1nc(N2CCC3(CCCOC3)CC2)c2nc[nH]c2n1 | 67 | 7 | 35 | 41 | 66 | 45 | 25 | 41 | 15 | 67
OC1CCC2(CCN(c3ncnc4[nH]cnc34)CC2)NC1 (racemic) | 80 | 0 | 42 | 46 | 31 | 89 | 93 | 38 | 11 | 99
O=S(=O)(c1cccc2cnccc12)N1CCC2(CCNC2)CC1 | 51 | 0 | 4 | 14 | 1 | 41 | 18 | 10 | 13 | 76
c1nc(N2CCCC3(CCCNC3)C2)c2nc[nH]c2n1 (stereo not given) | 34 | 3 | 15 | 19 | 15 | 71 | 77 | 5 | 11 | 89
c1ccc(C2CCC3(CCN(c4ncnc5[nH]cnc45)CC3)NC2)cc1 (stereo not given) | 90 | 0 | 35 | 26 | 21 | 78 | 85 | 33 | 17 | 96
